Measles CPE = protection of cells from measles virus; Measles virus-infected cells, CPE protection, absorbance; protection (pct of control), % at 4 µM; 140,000 compounds, 1.5% hits; AID 841; in the data active = protection mostly above about 24%, no sharp cut-off; inactive = mostly below about 26%
BB579 growth dn = reduces growth of yeast BB579 in restrictive medium | S. cerevisiae BB579 growth, OD615, 48 h | inhibition, % at 10 µM | 140,000 compounds, 0.51% hits | AID 804;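 active = inhibition above a set limit, 3 SD over the mean compound inhibition, cut at about 44% in these data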
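Assay system – yeast BB579 (DeaD) · Dosing – single compound dose of 10 µM, 0.25% DMSO final · Detection – OD615 turbidity measurement · Buffer or medium – CSMM-D restrictive synthetic medium containing dextrose (glucose) · Benchmarks – positive control amphotericin B 10 µg/mL · Incubation – 48 h exposure, 30 °C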
WT yeast gro inh = growth inhibition of WT yeast, mitochondrial fusion screen; mitochondrial fusion phenotypic screen, WT strain; AID 1362; 190,000 compounds, 2.1% hits; inhibition, % at 10 µM; in the data active = inhibition above about 58%; tested in S. cerevisiae
hDAT+cocaine = human DAT dopamine uptake with cocaine, either direction. 110,000 compounds, 1.3% hits. Q01959. B-score at 10 µM. LLC-PK1 hDAT cells, [14C]-dopamine uptake with cocaine IC80; actives deviate in either direction;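 active = Z score or B-score, a plate-position-corrected score, falls beyond the plate's 99.7% confidence bounds, in either direction; inactive = both scores lie inside the 99.7% bounds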;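 note: scored against the spread of the other compound wells on the same plate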
Target sequence (Q01959 whole entry, looked up): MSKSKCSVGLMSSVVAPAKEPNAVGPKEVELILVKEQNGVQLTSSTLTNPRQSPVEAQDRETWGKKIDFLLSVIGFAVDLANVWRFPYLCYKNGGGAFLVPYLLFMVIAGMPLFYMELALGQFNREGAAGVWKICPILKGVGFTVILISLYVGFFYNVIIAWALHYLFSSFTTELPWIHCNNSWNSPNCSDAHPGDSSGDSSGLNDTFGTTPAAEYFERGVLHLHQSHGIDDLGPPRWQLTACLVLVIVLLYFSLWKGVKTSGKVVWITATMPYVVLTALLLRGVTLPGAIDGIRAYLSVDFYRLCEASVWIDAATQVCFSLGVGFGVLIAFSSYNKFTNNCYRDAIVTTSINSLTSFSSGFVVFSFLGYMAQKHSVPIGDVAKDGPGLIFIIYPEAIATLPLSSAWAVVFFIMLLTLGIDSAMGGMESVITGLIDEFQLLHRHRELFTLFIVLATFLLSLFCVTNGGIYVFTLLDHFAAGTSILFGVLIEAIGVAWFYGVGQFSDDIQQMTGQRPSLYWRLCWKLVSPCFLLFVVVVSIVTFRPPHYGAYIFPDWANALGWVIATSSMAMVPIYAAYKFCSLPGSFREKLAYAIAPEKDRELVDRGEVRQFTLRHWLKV
RAM network inh = inhibitors of the yeast RAM network. S. cerevisiae dse1pr::URA3 reporter, 5-FOA growth OD615, 2 d; analog-sensitive cbk1-as2 kinase mutant strain. inhibition, % at 50 µM. 190,000 compounds, 1.8% hits;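 active = inhibition above a set limit, 3 SD over mean compound inhibition, cut at about 8.4% in these data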;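 note: 0% = DMSO-only wells with no growth and 100% = 10 µM 1-NA-PP1 full growth; inhibition rescues growth on 5-FOA so higher OD means more RAM inhibition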
Yeast lifespan up = extends the lifespan of yeast | S. cerevisiae growth with nicotinamide, OD615; deaD strain in restrictive glucose medium | inhibition of the nicotinamide effect, % at 10 µM | 130,000 compounds, 0.68% hits;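 active = inhibition above a set limit, placed 3 SD over the median of all compounds, cut at about 26% in these data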;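 note: 0% = nicotinamide-treated wells and 100% = cells grown without nicotinamide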
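Assay system: engineered S. cerevisiae DeaD replicative-lifespan strain, galactose-grown log-phase cells; Buffer or medium: CSMM-D glucose medium, restrictive; Probe or stimulus: nicotinamide 1.5 mM; Compound: single dose 10 µM compound, 0.25% DMSO; Schedule: 4 h preincubation then 48 h treatment at 30 °C; Technique: OD615 measurement.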
Active calls of the source: *; / = no result shown. An excerpt weighted towards active compounds, which were near 6.1% of everything screened.

SMILES | Measles CPE | BB579 growth dn | WT yeast gro inh | hDAT+cocaine | RAM network inh | Yeast lifespan up
CCOC(=O)C1CCCN(C(=O)CSc2ccc(NC(C)=O)cc2)C1 (stereo unspecified) | / | / | -44 | / | 1 | /
CC(C)NS(=O)(=O)c1ccc(OCC(=O)Nc2ccc(F)cc2F)cc1 | 1 | -40 | 12 | -0.46 | 2 | 49*
COc1ccc(-n2c(C)n[nH]c2=O)cc1OC | 1 | -7 | -4 | -0.41 | 1 | -6
O=C(Cc1ccc([N+](=O)[O-])cc1)N1N=C(c2ccncc2)CC1(O)C(F)(F)F (stereo unspecified) | / | / | -2 | / | 2 | /
O=C(O/N=C\c1ccc(N2CCCCC2)c([N+](=O)[O-])c1)c1cccc(Cl)c1 | 13 | -48 | -13 | / | 11* | -5
Cc1ccc2c(c1)c1c(n2C)C(C(N)=O)CCC1 (stereo unspecified) | 10 | 14 | -3 | 0.22 | -1 | -21
FC(F)(F)c1cccc(NC(=S)NCc2ccc(Cl)cc2)c1 | / | / | 75* | / | 2 | /
CCOC(=O)c1c(-c2cccc([N+](=O)[O-])c2)csc1NC(=O)C1CC1 | 4 | -45 | -1 | 0.6 | 6 | -14
CC/C(=N\OC(=O)c1ccc(OC(C)C)cc1)c1ccc(C)cc1 | 28 | -53 | 28 | / | 4 | -10
COc1ccccc1-c1nnc(NC(=O)c2ccc(S(=O)(=O)N(C)Cc3ccccc3)cc2)o1 | 8 | -25 | -18 | -8.6* | 5 | -2
NC1=NC[C@H](Cc2ccccc2)N1CCCCC1CCCCC1 | / | / | / | -3* | / | /
O=C(NCCCn1ccnc1)c1ccc(S(=O)(=O)N2CCCCCC2)cc1 | 4 | 13 | -22 | 3.1* | -1 | -17
CCNC(=S)NNC(=O)c1cc(-c2ccc(OCC)cc2)nc2ccccc12 | 22 | -4 | 66* | -0.00012 | 0 | -10
CN(C1=NC(=O)C(CC(=O)Nc2ccc(Br)cc2)S1)c1ccc(O)cc1 (stereo unspecified) | 5 | -87 | 2 | -4* | 3 | -16
CCOC(=O)c1c(NC(=O)Cn2nc(C(F)F)cc2C(F)F)sc(C)c1C | 6 | -23 | 22 | -0.36 | 9.6* | -6
Oc1cc2c(cc1C(c1ccc(Cl)c(Cl)c1)N1CCCC1)OCO2 (stereo unspecified) | / | / | 45 | / | -2 | /
O=C(COC(=O)c1cc(Br)ccc1Cl)NC(=O)NCc1ccccc1 | 3 | -37 | -9 | / | 3 | 8
Cc1cc(C(=O)c2ccc(Cl)cc2)c(NC(=O)CCl)s1 | 8 | -36 | -3 | / | 7 | -1
CCOc1ccc(C(=O)SC2=NCCS2)cc1 | 30* | -48 | -1 | -0.092 | 0 | 52*
C(=N\c1ncnc2sccc12)/NOCc1ccccc1 | 3 | 70* | 80 | 0.92 | -1 | -3
CCC(=O)NS(=O)(=O)c1ccc(-c2c(-c3ccccc3)noc2C)cc1 | / | / | / | -0.11 | / | /
COC(=O)Nc1snnc1C | 5 | -31 | 63* | -0.82 | 2 | -14
CCOC(=O)c1cnc(SC)nc1Oc1cccc(NS(=O)(=O)c2ccccc2)c1 | 20 | -14 | 11 | 4.2 | 6 | 3
CCOC(=O)C1(CC2CC2)CCN(C(=O)c2cc(C)nc3ccc(CC)cc23)CC1 | / | / | 26 | / | 1 | /
Cc1ccc(OCC(=O)N/N=C\c2cn(C)c3ccccc23)c([N+](=O)[O-])c1 | 8 | -32 | 1 | -0.63 | -1 | -8
SMILES | Measles CPE | BB579 growth dn | WT yeast gro inh | hDAT+cocaine | RAM network inh | Yeast lifespan up
CCN(CC)S(=O)(=O)c1ccc(N2CCCC2)c(C(=O)Nc2ccc(OC)c(Cl)c2)c1 | 24 | -18 | -12 | / | 3 | 0
O=C(Nc1cccc(F)c1)c1ccc(-c2ccccc2Cl)o1 | 9 | -21 | 77* | -0.18 | 10* | -7
Cc1cc(Nc2ccc(O)cc2)n2c(nc3ccccc32)c1C#N | / | / | 6 | / | 9.1* | /
COc1ccc(Cl)cc1NC(=O)Cn1c(NCCO)nc2ccccc21 | / | / | -9 | / | -1 | /
Nc1ccc(Cc2nc3c(ccc4ccccc43)[nH]2)cc1 | 58* | -54 | -4 | 2.4 | 0 | -20
COC(=O)c1sc(=S)n(-c2ccccc2OC)c1N | 44* | -42 | 17 | -1.1 | 1 | -18
COC(=O)c1ccccc1NC(=O)c1ccc(COc2cc(C)cc(C)c2)o1 | 20 | -34 | 11 | 0.73 | 11* | -3
C=CCOC(=O)C1=C(C)NC(C)=C(C(=O)OCC=C)C1c1cn(-c2ccccc2)nc1-c1ccco1 | 4 | -65 | -7 | / | 6 | 10
Cc1ccc(-c2csc(NC(=O)CSc3nc(C)cc(=O)[nH]3)n2)cc1 | 6 | -29 | 33 | 2.3* | 6 | 5
CC(=O)Nc1ccc(S(=O)(=O)N2CCCc3ccccc32)cc1 | 9 | -38 | 4 | 0.0096 | 1 | 0
CCCNC(=O)Nc1ccc2c(c1)N(C)C(=O)c1ccccc1S2 | 60* | -59 | -4 | 0.33 | 5 | -12
CCc1nnc(NC(=O)c2ccc(S(=O)(=O)N(CC)Cc3ccccc3)cc2)o1 | 7 | -35 | 63* | 0.37 | 5 | -5
Cc1cnc(C(=O)Nc2nnc(SCc3c(Cl)cccc3Cl)s2)cn1 | 4 | -35 | 64 | / | 4 | 2
CCOc1cc(C2NC(=O)NC(c3ccccc3)=C2C(=O)c2ccccc2)c(Br)cc1OCC(=O)O (stereo unspecified) | / | / | -8 | / | 3 | /
N/C(=N\OC(=O)Cc1ccccc1[N+](=O)[O-])c1cccnc1 | / | / | -1 | / | 0 | /
O=c1cc2c(nn1Cc1ccccc1)-c1ccccc1CC2 | / | / | 39 | / | -1 | /
O=C(/C=C/c1cccs1)Nc1cccc(NC(=O)/C=C/c2cccs2)n1 | 90* | -48 | 52 | / | 2 | -5
C#CCO[C@@H]1C[C@H](n2ccc(NC(=O)c3ccccc3)nc2=O)O[C@@H]1CO | / | / | / | -0.033 | / | /
COc1cccc(-c2ccc(=O)n(CC(=O)Nc3ccc(C(=O)N4CCCC4)cc3)n2)c1 | 21 | 7 | -1 | 2.9* | 1 | -17
CCC(=O)N/N=C/c1ccc(OS(=O)(=O)c2ccccc2)cc1 | 18* | -2 | -3 | / | 0 | -8
N/C(=N\OC(=O)COc1ccc2ccccc2c1Br)c1ccccn1 | / | / | 64* | / | 9.1* | /
CCCCN1CNC(=S)N(c2ccccc2OCC)C1 | 12 | -25 | -14 | / | 1 | -1
C/C(=N\NC(=O)COc1ccc(C(C)(C)C)cc1)c1ccc(-n2ccnc2)cc1 | 13 | -32 | 71* | / | 0 | -4
O=C(Cn1cc(Cl)ccc1=O)c1ccc(Cl)cc1 | 3 | -7 | 16 | / | 2 | 0

Source: PubChem BioAssay (several laboratories)
